Source: PubChem BioAssay
FAS TE block = FAS thioesterase domain inhibitors, primary screen, biochemical, fluorescence intensity, uHTS | Fatty acid synthase (Homo sapiens), P49327 | 360,000 compounds, 0.67% hits | recombinant FAS-TE, OMFH fluorogenic substrate, fluorescence endpoint | inhibition, % at 15 µM | AID 602261, 2012;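 active = compounds whose normalised, plate-corrected inhibition of enzyme fluorescence in the single-dose primary screen is 50% or more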;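 note: 0% = DMSO with enzyme and 100% = substrate without enzyme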
Runt-SMMHC FRET = inhibitors of RUNX1 Runt–CBFb-SMMHC binding, primary screen, biochemical, FRET, Cerulean-Runt, Venus-CBFb-SMMHC, uHTS | Cerulean-Runt/Venus-CBFb-SMMHC FRET ratio 530/480, 1 h | Runt-related transcription factor 1 (Homo sapiens) + Core-binding factor subunit beta … | 220,000 compounds, 0.74% hits | inhibition, % at 20 µM;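 active = mean inhibition across duplicate retests at 20 µM reaching about 50%, limit read from the data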;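 note: 0% = DMSO wells and 100% = wells with excess untagged CBFb-SMMHC; inhibitors lower the FRET ratio by blocking Runt binding to CBFb-SMMHC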
Target sequence (Q01196 whole entry, looked up): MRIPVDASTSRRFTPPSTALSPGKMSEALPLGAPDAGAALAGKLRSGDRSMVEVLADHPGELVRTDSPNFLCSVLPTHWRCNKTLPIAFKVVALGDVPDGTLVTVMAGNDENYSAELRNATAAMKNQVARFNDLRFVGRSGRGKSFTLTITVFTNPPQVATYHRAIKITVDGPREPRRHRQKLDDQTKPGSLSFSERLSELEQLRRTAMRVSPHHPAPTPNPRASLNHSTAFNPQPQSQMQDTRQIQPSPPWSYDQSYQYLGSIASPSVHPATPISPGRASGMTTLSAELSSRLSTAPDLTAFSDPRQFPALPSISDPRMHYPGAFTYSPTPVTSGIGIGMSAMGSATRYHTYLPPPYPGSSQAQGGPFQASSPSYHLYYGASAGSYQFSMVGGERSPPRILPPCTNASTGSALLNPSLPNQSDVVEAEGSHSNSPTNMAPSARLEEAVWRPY
Target sequence (Q13951 whole entry, looked up): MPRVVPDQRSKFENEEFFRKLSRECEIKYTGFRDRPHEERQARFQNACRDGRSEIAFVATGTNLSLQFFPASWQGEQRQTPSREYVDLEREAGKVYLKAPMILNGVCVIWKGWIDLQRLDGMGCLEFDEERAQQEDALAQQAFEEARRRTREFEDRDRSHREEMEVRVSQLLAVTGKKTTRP
Runt-CBFb FRET = inhibitors of RUNX1 Runt–CBFb binding, primary screen, biochemical, FRET, Cerulean-Runt, Venus-CBFb, uHTS; Cerulean-Runt/Venus-CBFb FRET ratio 530/480, 1 h; inhibition, % at 20 µM; 220,000 compounds, 0.46% hits; AID 1496, 2009;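 active = inhibition over about 50% at 20 µM in the single-dose screen, limit read from the data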;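 note: 0% = DMSO wells and 100% = excess unlabeled CBFb competitor control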
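test system = Cerulean-tagged RUNX1 Runt domain (FRET donor) fusion protein | reagent = Venus-CBFb binding partner, 100 nM | incubation = protein complex preformed 1 h, compound exposure 1 h, room temperature, dark | detection = FRET fluorescence | read-out basis = loss of energy transfer signal | controls = 5 µM unlabeled CBFb as full-inhibition high control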
Calpain2 inh = inhibitors of pig calpain II, primary screen, biochemical, fluorogenic peptide substrate, 1536-well. purified calpain II, 30 min. inhibition, % at 16 µM. 220,000 compounds, 0.37% hits. AID 1236, 2008;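 active = inhibition above about 50%, limit read from the data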
RanGTP-Impb inh = inhibitors of RanGTP-importin-beta interaction, primary screen, biochemical, FRET, CFP-Ran, YFP-importin-beta, homogeneous | cell-free CFP-Ran/YFP-importin-beta FRET ratio | inhibition, % (test concentration not listed) | 300,000 compounds, 1.1% hits;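 active = more than half of the replicate wells show a fall in the fluorescence ratio signal beyond about 16%, limit read from the data, passing the limit was not always enough; inconclusive = exactly half of the replicate wells pass the set limit; inactive = fewer than half of replicates pass the limit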;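 note: 0% = DMSO wells and 100% = Ran loaded with GDP instead of GTP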
The depositor's hits bear a star; i = inactive; ? = inconclusive; nt = no result shown. Sampled rows, rich in hits. Any-hit rate of the full collection: about 2.1%.

SMILES	FAS TE block	Runt-SMMHC FRET	Runt-CBFb FRET	Calpain2 inh	RanGTP-Impb inh
COc1ccc(CCn2c(=N)c(C(=O)NC3CCCC3)cc3c(=O)n4ccccc4nc32)cc1	-1	nt	nt	nt	-2
CC(C)C(=O)N1CCC(n2nccc2NC(=O)CCc2ccccc2)CC1	-6	nt	nt	nt	2
CCCCNC(=O)c1cc2c(=O)n3cccc(C)c3nc2n(CCN2CCOCC2)c1=N	-9	62*	100*	i	150*
O=C(O)/C(=C\c1cccc(F)c1)c1ccc(S(=O)(=O)N2CCCCC2)s1	-8	-2	1	-9	0
O=S(=O)(c1ccccc1)[C@@]1(c2ccccc2)C[C@@H]2ON=C(c3cccc(Br)c3)[C@@H]2C1	55*	nt	nt	nt	2
CC(C)Cn1c(N)c(C(=O)COC(=O)c2cc(F)cc(F)c2)c(=O)n(C)c1=O	10	1	2	40	-6
Cc1csc(SCC(=O)N(C)C2CCS(=O)(=O)C2)n1 (centres undefined)	-7	nt	nt	nt	nt
CC1(C(=O)NS(=O)(=O)c2ccc(C#N)cc2)CCN1C(=O)c1cccc(F)c1 (centres undefined)	-3	nt	nt	nt	nt
N#Cc1nc(COc2ccccc2)oc1N1CCN(c2cccc(Cl)c2)CC1	28	1	1	56*	1
CCN1CCc2c(sc(NC(=O)Nc3ccc(Cl)c(Cl)c3)c2C(N)=O)C1	-60	77*	4	-200	nt
CCN1C(=O)/C(=C\c2cn(-c3ccccc3)nc2-c2cccnc2)SC1=S	1	-16	-4	51*	6
CCC(C)C(CO)NCCCn1cnc2c(SC)ncnc21 (centres undefined)	-7	nt	nt	nt	nt
Cc1nnc(SCc2nnc(-c3cccs3)o2)s1	-6	-2	1	-9	175*
O=C(Cc1cc(=O)oc2cc(O)ccc12)NC(Cc1ccc(Cl)cc1)C(=O)O (centres undefined)	-5	nt	nt	nt	50*
Cc1cc(C)c2cc(C#N)c(NCCNC(=S)NCCCN3CCOCC3)nc2c1	-10	43	23	-168	5
Cc1nnc(Oc2ccccc2F)c2ccccc12	-9	-1	-2	61*	-1
N#Cc1c(N)n(CCNC(=O)c2ccccc2)c2nc3ccccc3nc12	-5	76*	111*	-491	58*
C[C@H](CO)N1C[C@H](C)[C@@H](CN(C)C(=O)Nc2ccc(C(F)(F)F)cc2)Oc2c(NC(=O)Nc3ccc(C(F)(F)F)cc3)cccc2C1=O	79*	nt	nt	nt	nt
CC(C)c1ccc(/C=C2\Oc3c(ccc(O)c3CN3CCN(C)CC3)C2=O)cc1	-9	88*	-114	-313	nt
CC(=O)Nc1ccc(SCc2csc(C)n2)cc1	-7	nt	nt	nt	1
CN1CCc2nc(NC(=O)COc3ccc(C#N)cc3)sc2C1	1	59*	36	2	23*
O=C(O)C1CCCN1C(=O)C1CCN(S(=O)(=O)c2cccc(C(F)(F)F)c2)CC1 (centres undefined)	-4	nt	nt	nt	nt
CC(C)C[C@H](NC(=O)c1nc[nH]c1C(=O)NCc1ccccc1)C(=O)OC(C)(C)C	10	0	-7	60*	7
C/C(N)=C(/C#N)C(=O)COC(=O)CC1CCCC1	-4	2	-1	nt	2
COc1ccc2[nH]c3c(N4CCc5ccccc5C4)ncnc3c2c1	21	-5	-1	-138	2
SMILES	FAS TE block	Runt-SMMHC FRET	Runt-CBFb FRET	Calpain2 inh	RanGTP-Impb inh
Cc1cc(C)cc(NC(=O)COc2coc(CN3CCc4ccccc4C3)cc2=O)c1	-1	nt	nt	nt	1
O=C1c2cccc3cccc(c23)C(=O)N1CCCN1CCN(c2ccc(F)cc2)CC1	23	-1	-3	54*	1
CC(C)CCNC(=O)C12CN(Cc3ccccc3)CC1C(c1ccc([N+](=O)[O-])cc1)=NO2 (centres undefined)	20	6	10	58*	-5
Cc1ccc(S(=O)(=O)c2cc(C#N)c(=O)[nH]c2N)cc1	-9	107*	19	-55	-2
Cc1ccc2oc(=O)cc(CN3CC(C)OC(C)C3)c2c1 (centres undefined)	-7	nt	nt	nt	7
Cc1ccc[n+](CC(=O)Nc2ccc([N+](=O)[O-])cc2Cl)c1	-9	9	0	-15	176*
Cc1ccc2nc(SCc3ccc([N+](=O)[O-])cc3)[nH]c2c1	58*	-2	0	14	2
COc1ccc(C2C(C#N)=C(N)Oc3cc(O)ccc32)cc1Cl (centres undefined)	3	nt	nt	nt	59*
CN1CCN(c2nc3ccccn3c(=O)c2C=O)CC1	-4	nt	nt	nt	100*
CCN(C[C@H]1N[C@@](Cc2ccccc2)(C(=O)OC)[C@H]2C(=O)N(Cc3ccccc3)C(=O)[C@@H]12)C(=O)Nc1ccc(F)cc1	25	nt	nt	nt	nt
O=C(CCNS(=O)(=O)c1cccc(C(F)(F)F)c1)NC1CC1	-6	nt	nt	nt	nt
CCCCNS(=O)(=O)c1ccc2nc(SCC(=O)Nc3ccccc3Cl)[nH]c2c1	-10	-2	1	56*	3
COc1ccc(-c2cccc3c2NC(=O)C3=O)cc1OC	-9	nt	nt	nt	nt
CCOc1c2ccccc2nn1CCO	-6	nt	nt	nt	nt
COc1ccc(CNC(=O)CCNC(=O)c2ccco2)cc1OC	-8	nt	nt	nt	nt
Cc1ccc(C2C(C#N)=C(N)SC(N)=C2C#N)c(C)c1	-106	27	10	-23	47*
COc1ccc(/C(O)=C2/C(=O)C(=O)N(CCN(C)C)C2c2ccccn2)cc1OC (centres undefined)	-2	-2	3	-16	23*
CC(C)Cc1ccc(CN2C(C)C(=O)N(Cc3cn(Cc4ccco4)nn3)CCS2(=O)=O)cc1 (centres undefined)	-6	nt	nt	nt	nt
Cc1cc(NCCOCCO)n2c(nc3ccccc32)c1C#N	-2	nt	nt	nt	21*
CC(C)(C)OC(=O)C[C@H]1C/C=C\C[C@@H](CC(=O)NCCO)C(=O)NCCOC1=O	-7	nt	nt	nt	nt
Cc1cc(/C=C2\SC(=S)NC2=O)c(C)n1-c1ccc(O)cc1	14	-38	-10	13	23*
COC(=O)[C@@H]1[C@@H](C)N(Cc2ccccc2)C(=O)N[C@H]1c1cccc(C(F)(F)F)c1	-8	0	1	-10	2
Cn1c(=N)c(S(=O)(=O)c2ccc(F)cc2)cc2c(=O)n3ccccc3nc21	11	80*	63*	-316	5
CCC1NC(=O)c2cc3ccccc3cc2-n2c1nc1cc(F)ccc1c2=O (centres undefined)	4	nt	nt	nt	nt
Cc1ccc2nc3c(cc(C(=O)NCCN4CCOCC4)c(=N)n3CCCN3CCOCC3)c(=O)n2c1	-4	nt	nt	nt	143*
O=C1N=c2ccccc2=C1c1sc(=O)[nH]c1O	-7	-4	1	15	0
COC(=O)C(Cc1ccc(OC(=O)c2ccc(C(F)(F)F)cc2)cc1)N1Cc2ccccc2C1=O (centres undefined)	26	-6	-14	71*	-1
